The text below walks through data of ChEMBL document CHEMBL2146474, “Synthesis and evaluation of the anti-proliferative and NF-κB activities of a library of simplified tylophorine analogs” (Bioorg Med Chem, 2012).

Each structure is given as a SMILES string. Activity calls are given as the source filed them. The calls are words filed in the database; no cut-off is given here.

For assay [1], the system named is MCF7. Put plainly: Cytotoxicity against human MCF7 cells assessed as growth inhibition at 5 uM after 72 hrs by alamar blue assay. The class given is functional. The conditions noted are these: for inhibition of growth at 5 µM: MCF7, 72 h, read-out: GI. For orientation: The colour change of resazurin is a common sign of viable cells or microbes.
Assay [2] has as its system MCF7. Put plainly: Growth inhibition in human MCF7 cells after 72 hrs by alamar blue assay. The conditions noted are these: MCF7, 72 h. The class given is functional. The essentials: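 MCF-7 cells from exponential-phase culture re-suspended in RPMI1640 with 10% FBS, adjusted to 10⁵ cells/mL and plated in 96-well plates. Compounds from 10 mM DMSO stocks were added in fresh medium across varying concentrations. Cells were grown a further 72 h, then alamarBlue was added as read-out.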

The subject of another assay is DU-145. Put plainly: Growth inhibition in human DU145 cells after 72 hrs by alamar blue assay. The class given is functional. The conditions noted are these: DU-145, 72 h. The gist of the method: (§1)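 Cells harvested from exponential-phase culture and resuspended at 10⁵ cells/mL in growth medium with 10% FBS (RPMI1640, EMEM or DMEM; the DMEM also held penicillin, streptomycin and hygromycin), seeded in 96-well plates. Compounds from 10 mM DMSO stocks added in fresh medium across varying concentrations. Cultures grown a further 72 h, then alamarBlue added as read-out.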

The next assay has as its system A549. Put plainly: Growth inhibition in human A549 cells after 72 hrs by alamar blue assay. The assay is classed as functional. The conditions noted are these: A549, 72 h. The gist of the method:
as §1

Assay [3] in a line: Inhibition of TNFalpha-induced NF-kappaB activation in human A549 cells after 30 mins by luciferase reporter gene assay. The assay is classed as cell-based. The conditions noted are these: A549, 0.5 h. The essentials: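 A549/NF-κB-luc reporter cells trypsinized, seeded at 5000 cells/well and left 24 h to attach. Compound in complete growth medium added 30 min before TNF-α (1:667 dilution in 1× PBS). After a further 7 h, Bright-Glo luciferin reagent added and luciferase activity read 2 min later.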
A general note: Reporter assays use an easily measured gene product as a stand-in for the process of interest.

The GI50 is the concentration at which growth is held to half of that of the control. Read a low GI50 as more potent growth inhibition. As a reminder, the IC50 is the point on the concentration scale where inhibition reaches its midpoint.

Take `COc1cc2c3c(c4cc(OC)c(OC)cc4c2cc1OC)CN(C)CC3`: the inhibition of growth at 5 µM in the assay with MCF7 [1] was found to be 50%.
For `COc1cc2c3c(c4cc(OC)c(OC)cc4c2cc1OC)CN(Cc1cccc(OC)c1O)CC3`, the values for the GI50 in the assay with MCF7 [2], in the assay with DU-145 and with A549 were 3000 nM, 2100 nM and 2100 nM, respectively. Further, the “growth inhibition (GI)” value in the assay with MCF7 [1] was “Active”. The compound further showed an IC50 in assay [3] of 18900 nM.
On to `COc1ccc(CN2CCc3c(c4cc(OC)c(OC)cc4c4cc(OC)c(OC)cc34)C2)cc1`, for which the “growth inhibition (GI)” value with MCF7 [1] is “Active”.
Regarding `COc1cc2c3c(c4cc(OC)c(OC)cc4c2cc1OC)CN1CCC[C@H]1C3` [(S)-TYLOPHORINE], it took 42 nM to inhibit growth with MCF7 [2] by half (GI50).
Regarding `COc1cc2c3c(c4cc(OC)c(OC)cc4c2cc1OC)CN(Cc1ccccc1O)CC3`, the “growth inhibition (GI)” value in the assay with MCF7 [1] is “Active”.
Same read-out and setting: the entry for `COc1cc2c3c(c4cc(OC)c(OC)cc4c2cc1OC)CN(Cc1cc(C)on1)CC3` is “Active”.
Take `COc1cc2c3c(c4cc(OC)c(OC)cc4c2cc1OC)CN(CCN)CC3`: the “growth inhibition (GI)” value with MCF7 [1] is “inactive”.
Same read-out and setting: the entry for `COc1cc2c3c(c4cc(OC)c(OC)cc4c2cc1OC)CN(Cc1ccc([N+](=O)[O-])cc1)CC3` is “Active”.
On to `COc1cc2c3c(c4cc(OC)c(OC)cc4c2cc1OC)CNCC3`, for which the inhibition of growth at 5 µM with MCF7 [1] was 50%.
`COc1cc2c3c(c4cc(OC)c(OC)cc4c2cc1OC)CN(Cc1c(OC)cccc1OC)CC3`: in the assay on MCF7 [1], the “growth inhibition (GI)” value is “inactive”.
The same measure, in the same setting: the result for `COc1cc2c3c(c4cc(OC)c(OC)cc4c2cc1OC)CN(Cc1ccc(CO)o1)CC3` reads “Active”; that for `COc1cc2c3c(c4cc(OC)c(OC)cc4c2cc1OC)CN(Cc1ccccc1)CC3`, “inactive”.
With `COc1ccccc1CN1CCc2c(c3cc(OC)c(OC)cc3c3cc(OC)c(OC)cc23)C1`, the GI50 amounted to 600 nM with MCF7 [2], 1500 nM in the assay on DU-145 and 1600 nM in the assay with A549. Moreover, the inhibition of growth at 5 µM in the assay with MCF7 [1] is 90%. The same compound registered an IC50 in assay [3] of 15000 nM.
In the assay on MCF7 [2], `COc1cc2c3c(c4cc(OC)c(OC)cc4c2cc1OC)CN1CCC[C@@H]1C3` [TYLOPHORINE] displayed a GI50 of 32 nM.
On to `COc1cc2c3c(c4cc(OC)c(OC)cc4c2cc1OC)CN1CCCC1C3` (racemic) [(+/-)-TYLOPHORINE], for which the GI50 was 42 nM in the assay with MCF7 [2], 71 nM with DU-145 and 45 nM with A549. This compound also returned an IC50 in assay [3] of 30 nM.
